From PubChem BioAssay
PG9 Ab binder = binders of HIV-1 gp120 antibody PG9, primary screen, biochemical, TR-FRET; HIV-1 gp120 / PG9 antibody interaction; TR-FRET gp120-PG9 antibody binding; inhibition, % at 6.7 µM; actives 0.43% (n = 360,000); in the data active = inhibition above about 8.5%
Rev-erbA mod = modulators of Rev-erb alpha DNA binding, primary screen, biochemical, FITC-DNA, fluorescence polarization, uHTS | Nuclear receptor subfamily 1 group D member 1 (Homo sapiens), P20393 | Rev-erbα–FITC-DNA binding, 90 min | activity, % at 10 µM | actives 0.79% (n = 370,000) | AID 1259318, 2017;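 active = activity above about 14%, limit read from the data; passing the limit was not always enough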;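 note: 0% = DMSO wells with 35 nM protein and 100% = DMSO wells with 750 nM protein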
Target sequence (P20393 whole entry, looked up): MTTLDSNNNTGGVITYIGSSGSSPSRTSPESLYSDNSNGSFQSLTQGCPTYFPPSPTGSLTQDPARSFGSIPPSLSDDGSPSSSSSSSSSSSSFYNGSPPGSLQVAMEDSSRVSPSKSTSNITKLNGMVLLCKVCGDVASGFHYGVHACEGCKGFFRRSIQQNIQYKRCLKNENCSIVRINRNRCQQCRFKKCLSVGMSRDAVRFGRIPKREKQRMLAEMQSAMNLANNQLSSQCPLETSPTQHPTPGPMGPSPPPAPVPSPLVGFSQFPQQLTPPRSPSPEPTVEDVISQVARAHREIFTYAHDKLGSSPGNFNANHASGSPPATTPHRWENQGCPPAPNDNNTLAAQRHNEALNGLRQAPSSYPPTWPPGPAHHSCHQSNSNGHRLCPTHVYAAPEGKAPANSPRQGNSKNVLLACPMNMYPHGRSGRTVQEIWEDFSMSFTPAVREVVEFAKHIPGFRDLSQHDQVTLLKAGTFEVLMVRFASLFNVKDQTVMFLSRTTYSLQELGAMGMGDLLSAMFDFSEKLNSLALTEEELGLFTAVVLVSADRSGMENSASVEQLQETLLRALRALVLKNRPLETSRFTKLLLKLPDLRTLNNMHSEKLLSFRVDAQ
PKA-R1A activ = activators of PKA-R1A holoenzyme, primary screen, biochemical, fluorescence polarization, Cy5-IP20, bovine R1A, mouse PKAc | PKA-R1A dissociation; scaled: DMSO 0%, 113 µM cGMP 100% | AID 504707, 2011 | cAMP-dependent protein kinase type I-alpha regulatory subunit (Bos taurus) + … | actives 0.083% (n = 340,000) | activation, % at 11.4 µM;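 active = percent activation above the mean of all tested compounds plus 3 SD, cut at about 19% in these data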;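 note: higher means more PKAc released from R1A so a rise in polarization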
NR2E3 ag-1 = inhibitors of NR2E3-RetCOR corepressor binding, primary screen, NR2E3 agonist project, biochemical, TR-FRET, GST-NR2E3, biotin-RetCOR; Photoreceptor-specific nuclear receptor (Homo sapiens), Q9Y5X4; 1536-well; inhibition of corepressor binding, % at 4.78 µM; actives 0.12% (n = 320,000); AID 2300, 2010;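 active = percent inhibition above the cutoff of mean plus 3 SD of all tested compounds, set per screening campaign, cut at about 20% in these data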;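 note: 0% = DMSO wells and 100% = biotin wells as full block of FRET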
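System: GST-NR2E3 and biotin-RetCOR proteins; probe or stimulus: 7 nM biotin-RetCOR; doses: compound at 4.8 µM, single dose; schedule: Compound–protein incubation for 5 h at 4 °C; detection: time-resolved FRET; read-out: percent inhibition; controls: biotin wells as high control, 0.6% DMSO wells as low control; format: 1536-well plates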
NR2E3 ag-2 = NR2E3 agonists in two-hybrid cells, primary screen, cell-based, luminescence, CHO-S, Gal4-NCOR/VP16-NR2E3; Photoreceptor-specific nuclear receptor (Homo sapiens), Q9Y5X4; luciferase; inhibition of corepressor binding, % at 3.98 µM; actives 0.35% (n = 360,000); AID 602229, 2012;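 active = inhibition above the mean of all tested compounds plus 3 SD, cut at about 70% in these data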;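 note: 0% = DMSO with NR2E3 transfected cells and 100% = cells lacking NR2E3 construct; higher means lower luciferase signal from less NR2E3 corepressor binding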
PKA-R2B act = activators of PKA-R2B holoenzyme, primary screen, biochemical, fluorescence polarization, Cy5-IP20, human. PKA-R2B holoenzyme dissociation; R2B truncated from residue 108, S112A mutant; 0% DMSO only, 100% 113 µM cGMP. activation, % at 11.4 µM. cAMP-dependent protein kinase catalytic subunit beta (Homo sapiens) + cAMP-dependent …. actives 0.079% (n = 340,000);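 active = activation above a cutoff set at the mean over all compounds plus 3 SD, cut at about 18% in these data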;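 note: higher means more holoenzyme dissociation and a rise in polarization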
PG9 bind confirm = binders of anti-gp120 antibody PG9, confirmation, biochemical, TR-FRET. TR-FRET PG9 antibody binding. actives 90% (n = 1,500). AID 651571, 2012. inhibition, % at 6.7 µM. shares compounds with PG9 Ab binder; in the data active = inhibition above about 9%
PGV04 Ab binding = binders of control antibody PGV04, counter-screen for PG9 antibody binder project, biochemical, TR-FRET, distinct HIV envelope site; shares compounds with PG9 Ab binder; TR-FRET PGV04 antibody-gp120 binding; inhibition, % at 6.7 µM; actives 95% (n = 1,500); in the data active = inhibition above about 9.5%
NR1D1 mod conf = modulators of Rev-erb alpha DNA binding, confirmation, biochemical, FITC-DNA, fluorescence polarization, single point; AID 1259319, 2017; activation, % at 25 µM; shares compounds with Rev-erbA mod; 90 min; actives 61% (n = 3,000);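 active = activation at or above a set limit, or at least 3 SD above the negative control mean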;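 note: 0% = 35 nM protein with DMSO and 100% = 750 nM protein high control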
RORg counter = modulation of RORgamma DNA binding, dose response, counter-screen for Rev-erb alpha modulator project, biochemical, fluorescence polarization, FITC-DNA. shares compounds with Rev-erbA mod. purified RORgamma protein-FITC-DNA binding. IC50, µM. actives 8% (n = 910). AID 1259320, 2017;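 active = Compounds whose fitted half-maximal concentration for disrupting protein-DNA binding is below 10 micromolar; the record names Rev-erb in its text, so the target is in doubt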
An asterisk follows results filed as active; i = inactive; · = no result shown. Only some compounds are listed: those with a hit (about 1.6% of all), similar ones and a draw of the others.

SMILES	PG9 Ab binder	Rev-erbA mod	PKA-R1A activ	NR2E3 ag-1	NR2E3 ag-2	PKA-R2B act	PG9 bind confirm	PGV04 Ab binding	NR1D1 mod conf	others
CCc1ccccc1NC(=O)CN1C(=O)C2CCCN2c2ncc(Cl)cc21 (configuration not stated)	0	-3	-1	-2	-19	-7	·	·	·
COc1ccc2c(-c3ccccc3)cc(SCC(=O)NC(N)=O)nc2c1	17*	40*	-1	4	-6	4	28*	65*	14
COc1ccc(-c2csc(NC(=O)c3ccc(N4C(=O)CCC4=O)cc3)n2)cc1	29*	27*	-9	3	-15	-2	28*	50*	18
Cc1cc(NCCCOC(C)C)n2c(nc3ccccc32)c1C#N	11*	44*	-9	0	-11	-9	22*	33*	16
O=C(COC(=O)c1ccc2ccccc2c1)Nc1ncc(C(F)(F)F)cc1Cl	15*	34*	-2	3	-1	-2	18*	27*	13
COc1cc2cc(C(=O)N(C)Cc3ccccc3)[nH]c2cc1OC	16*	31*	7	·	11	5	15*	22*	12
CCN(CC)C(=O)CSc1nc(N)c(C#N)c(-c2cccs2)c1C#N	44*	33*	8	3	12	-8	18*	30*	33*	RORg counter=>40
CCN1CCCCC(NC(C)=O)C1=O (configuration not stated)	·	-2	·	·	·	·	·	·	·
COc1cccc(CNC(=O)Cn2c(=O)c3cccn3c3ccccc32)c1	19*	19*	8	2	-19	10	24*	44*	-4
COc1ccc2c(COC(=O)c3n[nH]c4ccccc34)cc(=O)oc2c1	62*	59*	11	0	-98	6	53*	57*	34*	RORg counter=>40
CCCCNc1c(-c2cccc(SC(C)CC)c2)nc2ccc(Cl)cn12 (configuration not stated)	-1	-3	-13	·	-28	-5	·	·	·
COC(=O)Cc1nnn2c1[C@@H](C)[C@@H](c1ccccc1Br)OC[C@@H]2c1ccccc1	-1	4	·	·	·	·	·	·	·
CC(=O)Nc1sc2c(c1-c1nc3ccccc3s1)CCN(C(C)C)CC2	·	0	·	·	·	·	·	·	·
CCOC(=O)[C@]12CCCC3=C1N(CCC3)C(=O)[C@@H](CC(=O)N1CCN(C(=O)C3CC3)CC1)C2	·	2	·	·	·	·	·	·	·
CC(=O)Nc1ccc(-c2cc(-c3ccc(NC(C)=O)cc3)nc(-c3ccc(NC(C)=O)cc3)n2)cc1	29*	52*	10	19	-5	-7	25*	45*	35*
Cc1ccc(NC(=O)CSc2nc3ncc(Br)cc3[nH]2)cc1C	45*	195*	-18	1	-34	-5	66*	79*	186*	RORg counter=>40
CC1Cc2ccccc2N1C(=O)COC(=O)c1cc(Br)ccc1O (configuration not stated)	20*	35*	-9	-1	-15	-11	6	8	25*
O=C(CCSc1nnc2ccc3ccccc3n12)Nc1ccc(F)cc1	23*	44*	-12	8	-4	-5	7	21*	22*
O=C(NNc1nc2ccccc2s1)c1ccccc1F	-2	-3	-1	2	5	-4	·	·	·
COc1cc(C(=O)NCc2ccc(-c3nc4ccccc4s3)cc2)cc(OC)c1OC	10*	38*	2	0	-115	-3	19*	29*	32*	RORg counter=i
Nc1[nH]c(C(=O)c2ccccc2)c(-c2ccc(Cl)cc2Cl)c1C(=O)NCCC1=CCCCC1	·	-8	·	·	·	·	·	·	·
O=S1(=O)CC(N2CCCC2)CN1 (configuration not stated)	·	2	·	·	·	·	·	·	·
O=C(CCCn1c(=O)[nH]c2ccc(Br)cc2c1=O)NCc1ccc(Cl)cc1	16*	15	-12	-3	-9	-11	18*	32*	·
COc1ccc2nc(SCC(=O)NC3CCCCC3)[nH]c2c1	1	1	1	0	-6	1	·	·	·
CC(=O)N(CC(=O)O)c1ccccc1	0	2	6	5	-5	16	·	·	·
SMILES	PG9 Ab binder	Rev-erbA mod	PKA-R1A activ	NR2E3 ag-1	NR2E3 ag-2	PKA-R2B act	PG9 bind confirm	PGV04 Ab binding	NR1D1 mod conf	others
O=C(CCCn1c(=O)c2cccn2c2cccnc21)NCc1cccc(Br)c1	23*	45*	-12	-1	0	-2	31*	41*	19*
Cc1cc(NC(=O)c2cc(-c3ccccn3)nc3ccc(Br)cc23)no1	21*	18*	-5	5	-4	-4	32*	67*	22*
COc1ccc(OC)c(Nc2nc(-c3ccccc3O)nc3ccccc23)c1	50*	327*	-8	1	-12	2	51*	75*	224*	RORg counter=>40
COC(=O)[C@]12C[C@H](CC(=O)N3CCSCC3)C(=O)N(Cc3ccc(Cl)cc3Cl)C1=C[C@H](C(C)(C)C)O[C@@H]2C	·	2	·	·	·	·	·	·	·
C/C(N)=C(/C#N)C(=O)CSc1nc2ccccc2c(=O)n1-c1ccc(C)c(Cl)c1	45*	78*	-5	1	-10	6	39*	56*	31*	RORg counter=i
CC(=O)Nc1sc2c(c1-c1nc(-c3ccccc3)cs1)CCN(C(C)C)C2	·	3	·	·	·	·	·	·	·
CCOC(=O)c1nn(-c2ccc(Cl)cc2)c2nc(CC)c(C#N)c(=O)n12	16*	33*	-6	6	0	1	20*	25*	6
